# Data published in ChEMBL document CHEMBL1122517, “2-Phenylindoles. Relationship between structure, estrogen receptor affinity, and mammary tumor inhibiting activity in the rat” (1984).
# Where “and” joins values, the source holds several entries; their conditions need not be identical. Equal values may be shown once.
# How the values were obtained:
# [1] = organism: Rattus norvegicus; assay: Change in body weight of DMBA-induced mammary carcinoma tumor bearing rats at 2.8 mg dose; assay type: functional
# Procedure, shortened: (§1)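 DMBA-induced tumor-bearing Sprague-Dawley rats (20 mg DMBA by gavage at 50 days old), randomized when tumor area exceeded 140 mm². Dose per kg was given sc in olive oil, single dose daily Monday to Thursday, double dose Friday. Body weight was measured twice weekly. Read-out was % change in body weight.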
# [2] = organism: Rattus norvegicus; assay: Percent progressive DMBA-induced mammary carcinoma tumors in rats at 2.8 mg dose; assay type: functional
# Procedure, shortened: (§2)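 Female Sprague-Dawley rats, 50 days old, given a single 20 mg DMBA dose in 1 mL olive oil by gavage. Rats were palpated twice weekly from day 30, and those without tumors by day 70 were discarded. Rats were randomized once tumor area exceeded 140 mm². Drug dose was per kg in olive oil (1 mL/kg) sc, single dose Mon–Thu and double dose Fri. Tumor area (caliper, two perpendicular axes) and body weight were measured twice weekly.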
# [3] = organism: Rattus norvegicus; assay: Percent unchanged DMBA-induced mammary carcinoma tumors in rats at 2.8 mg dose; assay type: functional; procedure, shortened: as §2
# [4] = organism: Rattus norvegicus; assay: Partial remission (%) of DMBA-induced mammary carcinoma tumors in rats at 2.8 mg dose; assay type: functional; procedure, shortened: as §2
# [5] = organism: Rattus norvegicus; assay: Number of DMBA-induced mammary carcinoma tumors in rats at 2.8 mg dose; assay type: functional
# Procedure, shortened: (§3)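 DMBA-induced tumors in Sprague-Dawley rats, entered when tumor area exceeded 140 mm². Dose per kg was given sc in olive oil, daily Monday to Thursday with a double dose Friday. Tumors were measured by calipers twice weekly. Tumor number was counted at the start of the test. Complete remission meant the tumor was no longer palpable. Partial remission meant reduction to ≤50% of initial size. New tumor appearance was recorded.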
# [6] = organism: Rattus norvegicus; assay: Change in DMBA-induced mammary carcinoma tumor area in rats at 2.8 mg dose; -39-458; assay type: functional
# Procedure, shortened: (§4)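 Female Sprague-Dawley rats got one 20 mg DMBA dose by gavage at 50 days old and were palpated twice weekly from day 30. Rats were randomized once tumor area exceeded 140 mm². Dose (per kg) was given sc in olive oil, once daily Monday to Thursday and doubled on Friday. Tumor area was taken from caliper measurements of two perpendicular axes, twice weekly. Change per animal is given as median % and range.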
# [7] = organism: Rattus norvegicus; assay: Formation of new DMBA-induced mammary carcinoma tumors in rats at 2.8 mg dose; assay type: functional; procedure, shortened: as §3
# [8] = target: T1, Estrogen receptor (Mus musculus) (UniProt O08537+P19785); assay: Percentage inhibition of uterotrophic activity at 25 ug dose; assay type: functional
# Procedure, shortened: (§5)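 Antiuterotrophic test in immature 19-day-old female NMRI mice (n=10), dosed sc on 3 consecutive days with 0.4 µg estrone per animal per day plus compound in olive oil. Uterine dry weight/body weight ×100 was read 24 h after the last dose. Inhibition % = 100 − [(E_S,T − E_V)/(E_S − E_V)]×100.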
# [9] = target: T1, Estrogen receptor (Mus musculus); assay: Percentage inhibition of uterotrophic activity at 125 ug dose; assay type: functional; procedure, shortened: as §5
# [10] = organism: Rattus norvegicus; assay: Change in body weight of DMBA-induced mammary carcinoma tumor bearing rats at 1.8 mg dose; assay type: functional; procedure, shortened: as §1
# [11] = organism: Rattus norvegicus; assay: Partial remission (%) of DMBA-induced mammary carcinoma tumors in rats at 1.8 mg dose; assay type: functional; procedure, shortened: as §3
# [12] = organism: Rattus norvegicus; assay: Number of DMBA-induced mammary carcinoma tumors in rats at 1.8 mg dose; assay type: functional; procedure, shortened: as §3
# [13] = target: T1, Estrogen receptor (Mus musculus); assay: Uterotrophic activity in mice as uterus dry weight (mg)/body weight (g) *100 at 1 ug dose; assay type: functional, tissue-based
# Procedure, shortened: (§6)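 Immature 19-day-old female NMRI mice, groups of 10. Compound dose per animal in olive oil (50 µL) sc on 3 consecutive days. Mice were killed 24 h after the last injection. Uteri were Bouin-fixed 20 h, cleaned, washed with alcoholic LiCl, and dried at 100 °C for 24 h. Effect = uterine dry weight (mg)/body weight (g) ×100; mean ± SD.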
# [14] = organism: Rattus norvegicus; assay: Change in DMBA-induced mammary carcinoma tumor area in rats at 1.8 mg dose; -75-656; assay type: functional; procedure, shortened: as §4
# [15] = target: T1, Estrogen receptor (Mus musculus); assay: Anti-uterotrophic activity in mice as uterus dry weight (mg)/body weight (g) *100 at 25 ug dose; assay type: functional, tissue-based
# Procedure, shortened: (§7)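 Immature female NMRI mice, 19 days old, groups of 10, given sc injections on 3 consecutive days. Each injection held 0.4 μg estrone plus the indole dose per animal, in olive oil (50 μL). Killed 24 h after the last injection. Uteri were fixed in Bouin solution, washed, and dried 24 h at 100 °C. Read-out was uterine dry weight (mg)/body weight (g) × 100, mean ± SD.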
# [16] = target: T1, Estrogen receptor (Mus musculus); assay: Uterotrophic activity in mice as uterus dry weight (mg)/body weight (g) *100 at 25 ug dose; assay type: functional, tissue-based; procedure, shortened: as §6
# [17] = target: T1, Estrogen receptor (Mus musculus); assay: Anti-uterotrophic activity in mice as uterus dry weight (mg)/body weight (g) *100 at 1 ug dose; assay type: functional, tissue-based; procedure, shortened: as §7
# [18] = target: T1, Estrogen receptor (Mus musculus); assay: Uterotrophic activity in mice as uterus dry weight (mg)/body weight (g) *100 at 125 ug dose; assay type: functional, tissue-based; procedure, shortened: as §6
# [19] = target: T1, Estrogen receptor (Mus musculus); assay: Anti-uterotrophic activity in mice as uterus dry weight (mg)/body weight (g) *100 at 5 ug dose; assay type: functional, tissue-based; procedure, shortened: as §7
# [20] = target: T1, Estrogen receptor (Mus musculus); assay: Uterotrophic activity in mice as uterus dry weight (mg)/body weight (g) *100 at 5 ug dose; assay type: functional, tissue-based; procedure, shortened: as §6
# [21] = organism: Rattus norvegicus; assay: Formation of new DMBA-induced mammary carcinoma tumors in rats at 1.8 mg dose; assay type: functional; procedure, shortened: as §3
# [22] = organism: Rattus norvegicus; assay: Percent progressive DMBA-induced mammary carcinoma tumors in rats at 1.8 mg dose; assay type: functional; procedure, shortened: as §2
# [23] = organism: Rattus norvegicus; assay: Percent unchanged DMBA-induced mammary carcinoma tumors in rats at 1.8 mg dose; assay type: functional; procedure, shortened: as §2
# [24] = target: T1, Estrogen receptor (Mus musculus); assay: Anti-uterotrophic activity in mice as uterus dry weight (mg)/body weight (g) *100 at 125 ug dose; assay type: functional, tissue-based; procedure, shortened: as §7
# T1 sequence (O08537 whole entry, looked up): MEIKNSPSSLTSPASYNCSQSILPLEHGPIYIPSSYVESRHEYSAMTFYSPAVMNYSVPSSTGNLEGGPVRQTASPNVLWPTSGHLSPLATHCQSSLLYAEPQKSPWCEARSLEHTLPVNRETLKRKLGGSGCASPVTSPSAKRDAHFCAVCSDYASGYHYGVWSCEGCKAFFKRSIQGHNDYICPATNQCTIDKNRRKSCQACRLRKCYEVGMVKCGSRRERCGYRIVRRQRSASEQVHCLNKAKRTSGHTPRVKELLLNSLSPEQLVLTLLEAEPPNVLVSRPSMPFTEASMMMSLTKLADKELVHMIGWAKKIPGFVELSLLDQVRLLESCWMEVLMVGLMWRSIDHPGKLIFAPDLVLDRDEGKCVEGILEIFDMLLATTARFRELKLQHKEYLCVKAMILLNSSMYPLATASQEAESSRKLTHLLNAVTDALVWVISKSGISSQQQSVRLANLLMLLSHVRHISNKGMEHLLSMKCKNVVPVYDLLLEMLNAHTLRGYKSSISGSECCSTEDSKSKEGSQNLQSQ
# T1 sequence (P19785 whole entry, looked up): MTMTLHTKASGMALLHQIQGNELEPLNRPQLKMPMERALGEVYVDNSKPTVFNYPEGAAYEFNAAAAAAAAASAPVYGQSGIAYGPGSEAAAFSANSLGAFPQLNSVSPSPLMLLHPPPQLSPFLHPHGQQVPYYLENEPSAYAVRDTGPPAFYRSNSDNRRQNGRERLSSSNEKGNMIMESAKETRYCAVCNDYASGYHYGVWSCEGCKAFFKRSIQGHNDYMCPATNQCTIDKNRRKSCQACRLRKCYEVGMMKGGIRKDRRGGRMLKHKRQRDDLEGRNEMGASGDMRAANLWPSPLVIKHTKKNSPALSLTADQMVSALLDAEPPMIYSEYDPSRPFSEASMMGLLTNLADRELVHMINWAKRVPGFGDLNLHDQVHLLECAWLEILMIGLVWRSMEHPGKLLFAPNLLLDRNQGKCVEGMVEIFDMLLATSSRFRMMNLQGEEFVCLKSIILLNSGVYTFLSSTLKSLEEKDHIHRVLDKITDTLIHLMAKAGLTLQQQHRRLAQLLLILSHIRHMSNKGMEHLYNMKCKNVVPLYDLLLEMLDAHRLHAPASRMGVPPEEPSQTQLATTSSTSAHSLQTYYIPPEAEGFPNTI
smiles,measurement,setting,value
CC/C(=C(\c1ccccc1)c1ccc(OCCN(C)C)cc1)c1ccccc1.O=C(O)CC(O)(CC(=O)O)C(=O)O [TAMOXIFEN CITRATE],Change of body weight,[1],0
same,Progressed tumors,[2],53
same,Static remission,[3],27%
same,Partial remission,[4],7%
same,No. of tumors,[5],34
same,Change of tumor area,[6],-39%
same,New tumors,[7],26
CCn1c(-c2ccc(OC(C)=O)cc2)c(C)c2cc(OC(C)=O)ccc21 [ZINDOXIFENE],inhibition,[8],45%
same,inhibition,[9],25% and 46%
same,Change of body weight,[10],1%
same,Partial remission,[11],12%
same,No. of tumors,[12],33
same,Uterotrophic effect,[13],16.4
same,Change of tumor area,[14],-75%
same,Anti-uterotrophic effect,[15],53.5 and 33.5
same,Uterotrophic effect,[16],17.9 and 21
same,Anti-uterotrophic effect,[17],38.5 and 51.1
same,Uterotrophic effect,[18],19.5 and 30.5
same,Anti-uterotrophic effect,[19],46.3 and 50.4
same,Uterotrophic effect,[20],14.1 and 19.6
same,New tumors,[21],25
same,Progressed tumors,[22],55%
same,Static tumors,[23],14%
same,Anti-uterotrophic effect,[24],37.8 and 33
